Legend:
Type in all cases: functional
H4 [1] = assay: Increase in light chain 3-GFP+ autophagosome vesicle intensity per cell in human H4 cells at 6.2 uM after 24 hrs by high throughput fluorescence microscopy relative to control
In short: (§1)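 H4 cells stably expressing LC3-GFP were grown in DMEM with 10% FBS and 2 mM L-glutamine at 37°C, 5% CO2. They were exposed to each compound for 24 h, with DMSO as negative and rapamycin as positive control. Cells were then fixed in 4% paraformaldehyde and stained with 3 μg/ml DAPI. High-throughput fluorescence imaging scored LC3-GFP spot number, size and intensity, expressed relative to DMSO. Mean ± SD of triplicates; experiments repeated three times.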

H4 [2] = assay: Increase in light chain 3-GFP+ autophagosome vesicle area per cell in human H4 cells at 6.2 uM after 24 hrs by high throughput fluorescence microscopy relative to control
In short: (§2)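 H4 cells stably expressing LC3-GFP, seeded in 96-well plates and exposed to compound for 24 h; screening concentrations were 3–12 μM, with rapamycin 0.22 μM and bafilomycin A1 0.40 μM. Cells fixed in 4% paraformaldehyde and stained with 3 μg/ml DAPI. Number, size and intensity of LC3-GFP spots measured by high-throughput fluorescence microscopy and expressed as percent of DMSO-treated wells. Rapamycin was the positive control. Triplicate wells, mean ± SD; experiments repeated three times.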

H4 [3] = assay: Increase in light chain 3-GFP+ autophagosome vesicle number per cell in human H4 cells at 6.2 uM after 24 hrs by high throughput fluorescence microscopy relative to control; in short: as §1
H4 [4] = assay: Induction of light chain 3-GFP level in human H4 cells at 6.2 uM after 24 hrs by high throughput fluorescence microscopy relative to control
In short: (§3)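 H4 cells stably expressing LC3-GFP, grown in DMEM with 10% FBS, penicillin/streptomycin and 2 mM L-glutamine at 37°C, 5% CO2. Cells were seeded in 96-well plates and exposed to library compounds at 3–12 μM for 24 h, then fixed in 4% paraformaldehyde and stained with 3 μg/ml DAPI. LC3-GFP spot number, size and intensity were measured by high-throughput fluorescence microscopy and expressed relative to DMSO. Triplicates, mean ± SD.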

H4 [5] = assay: Increase in long-lived protein degradation in human H4 cells after 1 hr relative to control; design: concentration or dose not given beside the values
H4 [6] = assay: Increase in long-lived protein degradation in human H4 cells after 2 hrs relative to control; design: concentration or dose not given beside the values
H4 [7] = assay: Increase in long-lived protein degradation in human H4 cells after 4 hrs relative to control; design: concentration or dose not given beside the values
H4 [8] = assay: Decrease in FYVE-RFP+ vesicle intensity per cell in human H4 cells after 8 hrs relative to control; design: concentration or dose not given beside the values; scale not given: the % may be the effect or the level left
In short: (§4)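 H4 cells stably expressing FYVE-RFP (H4-FYVE), grown in DMEM with 10% FBS, penicillin/streptomycin and 2 mM L-glutamine at 37°C, 5% CO2, seeded in 96-well plates and exposed to compound. Fixed in 4% paraformaldehyde, nuclei stained with 3 μg/ml DAPI, FYVE-RFP+ vesicles quantified by high-throughput fluorescence microscopy against DMSO control. Triplicate wells, mean ± SD.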

H4 [9] = assay: Decrease in FYVE-RFP+ vesicle intensity per cell in human H4 cells after 4 hrs relative to control; design: concentration or dose not given beside the values; scale not given: the % may be the effect or the level left; in short: as §4
H4 [10] = assay: Increase in long-lived protein degradation in human H4 cells after 24 hrs relative to control; design: concentration or dose not given beside the values
H4 [11] = assay: Decrease in FYVE-RFP+ vesicle intensity per cell in human H4 cells after 2 hrs relative to control; design: concentration or dose not given beside the values; scale not given: the % may be the effect or the level left; in short: as §4
H4 [12] = assay: Increase in light chain 3-GFP+ autophagosome vesicle area per cell in human H4 cells at 6.9 uM after 24 hrs by high throughput fluorescence microscopy relative to control; in short: as §2
H4 [13] = assay: Induction of light chain 3-GFP level in human H4 cells at 6.9 uM after 24 hrs by high throughput fluorescence microscopy relative to control; in short: as §3
H4 [14] = assay: Effect on FYVE-RFP+ vesicle intensity per cell in human H4 cells after 2 hrs relative to control; design: concentration or dose not given beside the values; in short: as §4
H4 [15] = assay: Increase in light chain 3-GFP+ autophagosome vesicle intensity per cell in human H4 cells at 6.9 uM after 24 hrs by high throughput fluorescence microscopy relative to control; in short: as §1
H4 [16] = assay: Effect on FYVE-RFP+ vesicle intensity per cell in human H4 cells after 8 hrs relative to control; design: concentration or dose not given beside the values; in short: as §4
H4 [17] = assay: Increase in light chain 3-GFP+ autophagosome vesicle number per cell in human H4 cells at 6.9 uM after 24 hrs by high throughput fluorescence microscopy relative to control; in short: as §1
H4 [18] = assay: Effect on FYVE-RFP+ vesicle intensity per cell in human H4 cells after 4 hrs relative to control; design: concentration or dose not given beside the values; in short: as §4
H4 [19] = assay: Increase in light chain 3-GFP+ autophagosome vesicle number per cell in human H4 cells at 5.2 uM after 24 hrs by high throughput fluorescence microscopy relative to control; in short: as §1
H4 [20] = assay: Increase in light chain 3-GFP+ autophagosome vesicle area per cell in human H4 cells at 5.2 uM after 24 hrs by high throughput fluorescence microscopy relative to control; in short: as §2
H4 [21] = assay: Increase in light chain 3-GFP+ autophagosome vesicle intensity per cell in human H4 cells at 5.2 uM after 24 hrs by high throughput fluorescence microscopy relative to control; in short: as §1
H4 [22] = assay: Induction of light chain 3-GFP level in human H4 cells at 5.2 uM after 24 hrs by high throughput fluorescence microscopy relative to control; in short: as §3
H4 [23] = assay: Increase in light chain 3-GFP+ autophagosome vesicle intensity per cell in human H4 cells at 6.0 uM after 24 hrs by high throughput fluorescence microscopy relative to control
In short: (§5)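 H4 cells stably expressing LC3-GFP, seeded in 96-well plates and exposed to compound for 24 h; fixed in 4% paraformaldehyde, nuclei stained with 3 μg/ml DAPI. Automated fluorescence microscopy scored number, size and intensity of LC3-GFP spots; values expressed relative to DMSO-treated wells, rapamycin positive control. Triplicate wells, mean ± SD; experiments repeated three times.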

H4 [24] = assay: Increase in light chain 3-GFP+ autophagosome vesicle number per cell in human H4 cells at 6.0 uM after 24 hrs by high throughput fluorescence microscopy relative to control
In short: (§6)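 H4 cells stably expressing LC3-GFP, kept in DMEM/10% FBS at 37°C, 5% CO2, were seeded in 96-well plates and exposed to compound for 24 h. Cells were then fixed in 4% paraformaldehyde and stained with 3 μg/ml DAPI. Automated fluorescence microscopy scored the number, size and intensity of LC3-GFP spots. Values are percent of DMSO wells, in triplicate, mean ± SD. Rapamycin served as positive control.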

H4 [25] = assay: Induction of light chain 3-GFP level in human H4 cells at 6.0 uM after 24 hrs by high throughput fluorescence microscopy relative to control; in short: as §6
H4 [26] = assay: Increase in light chain 3-GFP+ autophagosome vesicle area per cell in human H4 cells at 6.0 uM after 24 hrs by high throughput fluorescence microscopy relative to control; in short: as §5

Compound | Activity (H4 [5]) | Activity (H4 [6]) | Activity (H4 [7]) | Activity (H4 [8]) | Activity (H4 [9]) | Activity (H4 [10]) | Activity (H4 [11]) | Activity (H4 [19]) | Activity (H4 [20]) | Activity (H4 [21]) | Activity (H4 [22]) | other results
COc1ccc(CCCOC(Cn2ccnc2)c2ccc(OC)cc2)cc1 (stereo unspecified) |  |  |  |  |  |  |  |  |  |  |  | Activity (H4 [1]): 285.59%; Activity (H4 [2]): 209.11%; Activity (H4 [3]): 179.88%; Activity (H4 [4]): 42.96%
O=C1Nc2ccccc2/C1=C1/Nc2ccccc2C1=O [INDIRUBIN] | 105.91% | 94.5% | 95.3% | 59.18% | 35.1% | 100.5% | 73.16% |  |  |  |  | 
C=C[C@H]1CN2CC[C@H]1C[C@H]2[C@H](O)c1ccnc2ccc(OC)cc12 [QUININE] | 94.35% | 110.94% | 99.32% |  |  | 103.56% |  |  |  |  |  | Activity (H4 [12]): 160.38%; Activity (H4 [13]): 115.16%; Activity (H4 [14]): 70.35%; Activity (H4 [15]): 165.01%; Activity (H4 [16]): 60.7%; Activity (H4 [17]): 146.94%; Activity (H4 [18]): 78.03%
COc1ccc(CCN(C)CCC[C@](C#N)(c2ccc(OC)c(OC)c2)C(C)C)cc1OC [VERAPAMIL] | 103.33% | 114.92% | 97.84% |  |  | 94.39% |  | 168.55% | 200.63% | 238.6% | 132.44% | 
O=S(=O)(c1cccc2c(Cl)cccc12)N1CCCNCC1 |  |  |  |  |  |  |  |  |  |  |  | Activity (H4 [12]): 272.31%; Activity (H4 [13]): 82.33%; Activity (H4 [15]): 447.81%; Activity (H4 [17]): 210.65%
CN(CCc1ccc(Cl)c(Cl)c1)CC(O)COc1ccc(NS(C)(=O)=O)cc1 (stereo unspecified) | 95.15% | 86.27% | 91.75% |  |  | 96.25% |  | 166.24% | 192.05% | 222.83% | 135.28% | Activity (H4 [14]): 68.06%; Activity (H4 [16]): 66.35%; Activity (H4 [18]): 71.97%
CC1(C)C(C=C(Cl)Cl)C1C(=O)OC(C#N)c1cccc(Oc2ccccc2)c1 (stereo not drawn) [ALPHA-CYPERMETHRIN] | 94.75% | 95.28% | 98.36% | 58.22% | 29.13% | 103.75% | 33.75% |  |  |  |  | Activity (H4 [23]): 208.14%; Activity (H4 [24]): 174.74%; Activity (H4 [25]): 97.45%; Activity (H4 [26]): 200.12%
C=C1[C@@H](C)[C@H]2[C@H](Cc3ccccc3)NC(=O)[C@]23OC(=O)/C=C/[C@H](O)CCC[C@@H](C)C/C=C/[C@H]3[C@@H]1O [CYTOCHALASIN B] |  |  |  |  |  |  |  | 208.73% | 247.77% | 286.43% | 30.58% | 
O=c1cc(N2CCOCC2)oc2c(-c3ccccc3)cccc12 [LY-294002] |  |  |  | 11.09% | 14.79% |  | 24.99% |  |  |  |  | 
Fc1ccc(C(c2ccc(F)cc2)N2CCN(C/C=C/c3ccccc3)CC2)cc1 [FLUNARIZINE] | 97.33% | 107.1% | 93.65% | 48.6% | 44.48% | 113.6% | 53.92% | 155.03% | 179.26% | 203.66% | 104.67% | 
CC(C)[C@@H](O)CC[C@@H](C)[C@H]1CC[C@H]2[C@@H]3CC=C4C[C@@H](O)CC[C@]4(C)[C@H]3CC[C@]12C | 125.06% | 105.76% | 89.7% | 38.51% | 38.32% | 106.22% | 38.02% |  |  |  |  | Activity (H4 [1]): 648.9%; Activity (H4 [2]): 299.59%; Activity (H4 [3]): 220.93%; Activity (H4 [4]): 108.2%
CC[C@H]1[C@@H]2C=C[C@H]3[C@@H](C[C@H]4/C=C/C(=O)C5=C[C@H](CCCNC(=O)/C=C\C[C@H]34)NC5=O)[C@H]2C[C@H]1C [IKARUGAMYCIN] |  |  |  |  |  |  |  | 75.79% | 107.27% | 172.85% | 50.16% | 
CCCC[C@@H](C=O)NC(=O)[C@H](CC(C)C)NC(=O)OCc1ccccc1 [CALPEPTIN] | 73.3% | 68.3% | 78.67% | 61.02% | 63.28% | 81.62% | 58.44% |  |  |  |  | Activity (H4 [12]): 207.34%; Activity (H4 [13]): 128.87%; Activity (H4 [15]): 232.89%; Activity (H4 [17]): 177.07%
CC1(C)[C@@H](O)C[C@H]2[C@](C)(O)[C@@H]3CC[C@@H]4[C@@H](O)[C@@]3(C[C@@H](O)[C@@]21O)C[C@@]4(C)O [GRAYANOTOXIN III] | 95.81% | 96.23% | 90.49% | 39.83% | 39.37% | 91.03% | 45.44% |  |  |  |  | Activity (H4 [23]): 210.65%; Activity (H4 [24]): 130.17%; Activity (H4 [25]): 129.36%; Activity (H4 [26]): 154.31%
CC(C)COCC(CN(Cc1ccccc1)c1ccccc1)N1CCCC1 (stereo unspecified) [BEPRIDIL] | 101.9% | 112.64% | 98.78% | 35.94% | 45.17% | 117.59% | 65.27% |  |  |  |  | Activity (H4 [1]): 168.39%; Activity (H4 [2]): 160.34%; Activity (H4 [3]): 144.05%; Activity (H4 [4]): 111.92%
CC(/C=C/C(=O)NO)=C\[C@@H](C)C(=O)c1ccc(N(C)C)cc1 [TRICHOSTATIN] |  |  |  |  |  |  |  | 636.52% | 864.85% | 1649.69% | 40.15% | 

From ChEMBL document CHEMBL1145471, “Small molecule regulators of autophagy identified by an image-based high-throughput screen” (Proc Natl Acad Sci U S A, 2007)
